# In ChEMBL document CHEMBL1156470, “Inhibition of the activation of multiple serine proteases with a cathepsin C inhibitor requires sustained exposure to prevent pro-enzyme processing” (J Biol Chem, 2007):
# The source made the active and inactive calls. The calls are words filed in the database; no cut-off is given here.
# Experiments:
# [1] = target: T1, Cathepsin G (Mus musculus) (UniProt P28293); test: Inhibition of cathepsin G activity in beta-estradiol differentiated mouse EcoM-G cells at 10 uM after 24 hrs in the absence of estradiol; assay type: cell-based
# T1 sequence (whole entry): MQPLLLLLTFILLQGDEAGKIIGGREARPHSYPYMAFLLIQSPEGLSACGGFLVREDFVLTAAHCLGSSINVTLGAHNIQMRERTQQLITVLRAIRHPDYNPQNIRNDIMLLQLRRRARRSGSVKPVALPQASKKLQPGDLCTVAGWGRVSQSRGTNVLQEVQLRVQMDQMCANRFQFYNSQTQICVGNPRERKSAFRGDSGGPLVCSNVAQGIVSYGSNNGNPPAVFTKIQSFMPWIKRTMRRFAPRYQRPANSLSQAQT
# How it was run: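 EcoM-G cells seeded without β-estradiol to differentiate. 10 μM compound or vehicle added 24 h after estrogen removal, and aliquots taken over time up to 3 days. CG activity in extracts measured with 1 mM Suc-Ala-Ala-Pro-Phe-pNA, absorbance at 405 nm over 5 min, in 100 mM Tris pH 7.5, 1 M NaCl.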
# U-937 (Homo sapiens) = test: Effect on neutrophil elastase protein expression in human U937 cells at 30 uM after 7 days by Western blot
# U-937 = test: Effect on neutrophil elastase protein expression in human U937 cells at 30 uM after 7 days by Western blot; assay type: functional, cell-based
# Myeloblastin [2] = target: T2, Myeloblastin (Mus musculus, UniProt Q61096); test: Inhibition of proteinase-3 activation in beta-estradiol differentiated mouse EcoM-G cells after 24 hrs; assay type: cell-based
# T2 sequence (Q61096 whole entry): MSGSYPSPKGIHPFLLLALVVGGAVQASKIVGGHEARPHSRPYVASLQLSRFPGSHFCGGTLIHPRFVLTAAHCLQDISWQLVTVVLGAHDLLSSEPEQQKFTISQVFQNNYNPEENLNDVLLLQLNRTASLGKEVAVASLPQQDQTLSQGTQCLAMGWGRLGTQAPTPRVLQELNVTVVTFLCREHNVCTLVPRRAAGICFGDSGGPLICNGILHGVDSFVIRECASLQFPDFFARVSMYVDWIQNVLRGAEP
# How it was run: (§1)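 EcoM-G cells (cultures <3 months old) washed and seeded at 0.5×10^6 cells/ml without β-estradiol. After 24 h, compound added in Me₂SO (final 0.5%), then cells differentiated a further 24 h, harvested and lysed. NE assayed with 400 μM MeOSuc-AAPV-AMC, CG with 1 mM Suc-AAPF-pNA (405 nm, 5 min), Pr-3 with 10 μM internally quenched substrate (ex 328/em 393 nm), all from the same lysates. IC50 from four-parameter Hill fit.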
# Pro-cathepsin H = target: T3, Pro-cathepsin H (Homo sapiens, UniProt P09668); test: Inhibition of human recombinant cathepsin H after 10 mins
# T3 sequence (P09668 whole entry): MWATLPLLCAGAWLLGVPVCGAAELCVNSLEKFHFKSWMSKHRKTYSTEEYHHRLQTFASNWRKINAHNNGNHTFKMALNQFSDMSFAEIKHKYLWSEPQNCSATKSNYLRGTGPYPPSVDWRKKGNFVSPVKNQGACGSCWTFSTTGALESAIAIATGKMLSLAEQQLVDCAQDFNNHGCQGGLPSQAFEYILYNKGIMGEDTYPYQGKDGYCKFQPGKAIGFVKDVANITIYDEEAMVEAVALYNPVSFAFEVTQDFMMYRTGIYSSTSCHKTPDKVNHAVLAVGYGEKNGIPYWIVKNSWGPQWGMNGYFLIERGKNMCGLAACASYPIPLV
# Neutrophil elastase [3] = target: T4, Neutrophil elastase (Homo sapiens, UniProt P08246); test: Blockade of neutrophil elastase processing in human U937 cells after 7 days by fluorogenic substrate cleavage assay; assay type: cell-based, U-937
# T4 sequence (P08246 whole entry): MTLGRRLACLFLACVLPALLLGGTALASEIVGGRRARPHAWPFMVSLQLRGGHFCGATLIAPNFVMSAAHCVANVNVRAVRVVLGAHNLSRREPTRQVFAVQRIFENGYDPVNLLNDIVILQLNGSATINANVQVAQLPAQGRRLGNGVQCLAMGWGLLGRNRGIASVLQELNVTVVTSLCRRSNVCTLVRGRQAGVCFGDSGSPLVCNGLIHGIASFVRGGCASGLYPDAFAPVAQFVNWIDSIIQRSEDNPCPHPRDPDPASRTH
# How it was run: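 U937 seeded at 1×10^5 cells/ml with vehicle or inhibitor, passaged and diluted 10-fold into fresh medium with compound on days 3 and 5, harvested day 7. Cells washed and lysed in 20 mM Tris pH 7.5, 100 mM NaCl, 0.2% NP-40. NE rate measured with 400 μM MeOSuc-AAPV-AMC (ex 370/em 450 nm, 10 min). % inhibition vs vehicle, four wells per point.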
# Cathepsin G = target: T5, Cathepsin G (Homo sapiens, UniProt P08311); test: Inhibition of cathepsin G in human U937 cells; assay type: cell-based, U-937
# T5 sequence (P08311 whole entry): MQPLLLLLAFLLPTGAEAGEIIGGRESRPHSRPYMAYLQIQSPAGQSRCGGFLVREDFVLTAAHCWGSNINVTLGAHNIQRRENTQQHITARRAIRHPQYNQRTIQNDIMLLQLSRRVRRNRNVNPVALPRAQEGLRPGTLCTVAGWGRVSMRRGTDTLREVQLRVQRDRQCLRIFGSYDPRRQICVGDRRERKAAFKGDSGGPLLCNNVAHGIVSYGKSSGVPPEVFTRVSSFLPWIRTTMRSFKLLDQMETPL
# Neutrophil elastase [4] = target: T6, Neutrophil elastase (Mus musculus, UniProt Q3UP87); test: Inhibition of neutrophil elastase activation in beta-estradiol differentiated mouse EcoM-G cells after 24 hrs; assay type: cell-based; how it was run: as §1
# T6 sequence (Q3UP87 whole entry): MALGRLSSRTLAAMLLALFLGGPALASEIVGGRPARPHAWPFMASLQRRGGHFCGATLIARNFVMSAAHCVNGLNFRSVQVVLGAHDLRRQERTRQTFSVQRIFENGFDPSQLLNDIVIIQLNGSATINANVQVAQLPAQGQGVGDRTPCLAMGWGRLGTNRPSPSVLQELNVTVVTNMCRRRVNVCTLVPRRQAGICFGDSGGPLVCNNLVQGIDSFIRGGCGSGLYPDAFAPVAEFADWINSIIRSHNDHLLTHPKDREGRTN
# Cathepsin B = Cathepsin B (Homo sapiens, UniProt P07858); test: Inhibition of human recombinant cathepsin B after 10 mins
# Myeloblastin [5] = target: T7, Myeloblastin (Homo sapiens, UniProt P24158); test: Inhibition of proteinase-3 in human U937 cells; assay type: cell-based, U-937
# T7 sequence (P24158 whole entry): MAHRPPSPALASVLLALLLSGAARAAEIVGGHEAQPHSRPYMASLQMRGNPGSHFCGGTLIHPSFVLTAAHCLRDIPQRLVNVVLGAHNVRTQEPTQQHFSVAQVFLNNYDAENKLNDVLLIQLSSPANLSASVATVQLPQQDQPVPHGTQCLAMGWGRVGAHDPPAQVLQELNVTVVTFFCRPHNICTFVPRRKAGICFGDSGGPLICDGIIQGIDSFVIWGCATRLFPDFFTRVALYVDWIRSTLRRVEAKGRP
# Procathepsin L = Procathepsin L (Homo sapiens, UniProt P07711); test: Inhibition of human recombinant cathepsin L after 10 mins
# [6] = target: T8, Neutrophil elastase (Homo sapiens) (UniProt P08246); details: U-937, 1 uM
# T8 sequence (whole entry): T4 sequence (P08246 whole entry)
# Procathepsin L, sequence (P07711 whole entry): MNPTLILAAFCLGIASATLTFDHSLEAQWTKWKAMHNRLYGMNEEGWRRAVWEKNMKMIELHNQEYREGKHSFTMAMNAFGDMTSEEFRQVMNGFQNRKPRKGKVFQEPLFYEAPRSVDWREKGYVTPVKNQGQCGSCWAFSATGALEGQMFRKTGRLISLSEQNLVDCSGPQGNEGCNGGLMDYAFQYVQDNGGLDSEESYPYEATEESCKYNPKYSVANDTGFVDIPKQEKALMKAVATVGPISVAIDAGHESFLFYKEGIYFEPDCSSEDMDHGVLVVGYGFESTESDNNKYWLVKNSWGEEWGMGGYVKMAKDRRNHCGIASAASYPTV
compound,measurement,setting,value
N#C[C@@]1(NC(=O)[C@@H](N)Cc2cccs2)C[C@@H]1c1ccccc1.O=C(O)C(F)(F)F,Activity,[1],Active
same,Activity,U-937 (Homo sapiens),inactive
same,Activity,U-937,inactive
same,IC50,Myeloblastin [2],140 nM
same,IC50,Pro-cathepsin H,> 50000 nM
same,IC50,Neutrophil elastase [3],220 nM
same,IC50,Cathepsin G,> 50000 nM
same,IC50,Neutrophil elastase [4],160 nM
same,IC50,Cathepsin B,> 50000 nM
same,IC50,Myeloblastin [5],> 50000 nM
same,IC50,Procathepsin L,5400 nM
same,inhibition,[6],> 90%
